# Compound activity from PubChem.
# HKDC1 activator: increases human hexokinase HKDC1 activity; activity change, negative = activation, % at 20 µM; Q2TB90; hit rate 0.056% among 340,000; AID 493187; recombinant HKDC1, G6PDH/diaphorase resazurin fluorescence; stronger effect = lower value;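 active = activation of 40% or more at 20 µM, a change of -40% or lower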
#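 System: in-house human HKDC1 enzyme, G6PDH and diaphorase coupling enzymes; Quantity: 5 µg/mL HKDC1 final; Buffer or medium: Tris/MgCl2 buffer, pH 8.0; Dosing: single compound dose of 20 µM, 1% DMSO final; Times: 90 min reaction at room temperature, dark; Detection: coupled resazurin-to-resorufin fluorescence, Ex 525/Em 613 nm.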
# Hits are given with their value; 0 = inactive. These entries were drawn from the full list.
SMILES,HKDC1 activator
Cc1ccc(N=c2ssnc2Cl)cc1,-50.8
Cc1cccc(N=C2NN=C(c3ccc4c(c3)OCCO4)CS2)c1,-61.7
COC1=C(C)C(=O)C2=C(C1=O)C1C3CC4=C(C(=O)C(OC)=C(C)C4=O)C(CNC(=O)C(C)=O)N3C(C#N)C(C2)N1C (configuration not stated),0
O=C(C1=C(c2ccccc2)C(=O)c2ccccc2C1=O)c1ccccc1,0
CN(C)c1ncc(C2=C(Cl)C(=O)C(N3CCCC3)=C(Cl)C2=O)s1,0
CCOC(=O)c1ccc(NC(=O)CSc2n[nH]c(-c3ccncc3)n2)cc1,0
O=C1NN(c2ccc(F)c(Cl)c2)C(=O)/C1=C\c1cccc(OC(=O)c2cccs2)c1,0
CC1C/C(=C\c2cccnc2)C(=O)/C(=C/c2cccnc2)C1 (configuration not stated),0
O=C(CNC(=O)c1ccncc1)N/N=C/c1ccc(O)cc1O,-41
Cc1nnc(N=c2ssnc2Cl)o1,-88.2
NC1=C(Br)C(=O)c2ncccc2C1=O,0
Cc1cccn2c(=O)c3cc(C(N)=S)c(=N)n(CCCN4CCOCC4)c3nc12,-54
CCCc1nc2oc3c(NCC4CCCO4)ncnc3c2c2c1COC(C)(C)C2 (configuration not stated),0
COc1cc(/C=C2\SC(c3ccc(C)cc3)=NC2=O)cc(OC)c1O,0
COC(=O)c1ccc(NC(=O)CSc2n[nH]c(-c3ccncc3)n2)cc1,0
CCOC(=O)C1=C(O)c2ccccc2C(=O)/C1=C\c1ccc(CC)cc1,0
CCOC(=O)c1c(C)[nH]c(C2=NNC(=Nc3ccccc3OC)SC2)c1C,-165
Nc1ccc(N)c(C(=O)O)c1,0
COCc1cc(C2C(C(=O)c3ccco3)=C(O)C(=O)N2CCOCCO)ccc1O (configuration not stated),0
Cc1ccc(-n2c3nc(=O)[nH]c(=O)c-3cc3cc([N+](=O)[O-])ccc32)cc1,0
COc1cc(/C=C(\C#N)c2nc3ccc(C)cc3[nH]2)cc([N+](=O)[O-])c1O,0
Cc1cccc(N=C2NN=C(c3c(C)[nH]c4ccccc34)CS2)c1,-41.0
COc1ccc(N=C2C(=S)N(c3ccc(OC)cc3)C(=NS(=O)(=O)c3ccccc3)N2c2ccccc2)cc1,-68.5
CCOC(=O)c1c(C)[nH]c(C2=NNC(=Nc3ccc(OCC)cc3)SC2)c1C,-137
O=c1oc2c(O)c(O)cc3c(=O)oc4c(O)c(O)cc1c4c23,0
C=CCOc1ccc(C=NNc2ccc(S(=O)(=O)Nc3ccccc3C(=O)O)cc2[N+](=O)[O-])cc1OC,0
CN(C)Cc1cc(O)c(CN(C)C)cc1O,0
